The record followed here is ChEMBL document CHEMBL1212711, “Mechanistic and functional insights into fatty acid activation in Mycobacterium tuberculosis” (Nat Chem Biol, 2009).

The structures appear in SMILES notation. Converted amounts (≈) assume the structure as drawn. The source made the active and inactive calls. No cut-off for these calls is given here.

In experiment [1] the test system is Mycobacterium tuberculosis. The experiment is described as follows: Antimicrobial activity against Mycobacterium tuberculosis H37Rv assessed as concentration required for 100-fold reduction in bacterial CFU. The experiment is classed as functional. The method in brief: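 H37Rv culture serially diluted and plated on Middlebrook 7H10 agar with OADC containing various concentrations of the acyl-AMS analogue. Colonies counted after two weeks at 37°C. MIC is the concentration giving a 10^2-fold CFU reduction.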

Experiment [2] relates to Mycobacterium tuberculosis H37Rv. Put plainly: Stabilization of Mycobacterium tuberculosis H37Rv FAAL28 assessed as protection against proteolysis. In short, it runs like this: (§1)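 Limited tryptic proteolysis of purified protein in the presence of increasing LAMS concentrations. Protection from fragmentation taken as a sign of binding-induced conformational change.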
For experiment [3], the system named is Mycobacterium tuberculosis. Put plainly: Antimicrobial activity against Mycobacterium tuberculosis H37Rv assessed decrease in fatty acid biosynthesis by [14C]-acetate incorporation assay. In kind it is functional, organism-based. In short, it runs like this:
(§2)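 Mid-log H37Rv cultures (10 ml) given 5 μCi ^14C-propionate (methylated lipids) or ^14C-acetate (fatty/mycolic acids) plus various LAMS concentrations. Incubated 16 h at 37°C. Mycolic acids and total extractable lipids then analysed.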

In experiment [4] the test system is Mycobacterium tuberculosis. The experiment is described as follows: Antimicrobial activity against Mycobacterium tuberculosis H37Rv assessed decrease in SL-1 biosynthesis by [14C]propionate incorporation assay. In kind it is functional, organism-based. The method in brief: as §2
Experiment [5] concerns Mycobacterium tuberculosis H37Rv. The experiment is described as follows: (§3) Inhibition of Mycobacterium tuberculosis H37Rv FAAL19. The settings on record: TDE = time-dependent effect. The method in brief:
(§4)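 Purified enzyme pre-incubated with increasing LAMS concentrations, then activity measured by radio-TLC acyl-adenylation assay. Dose-response data fitted to the Morrison tight-binding equation using enzyme concentration to obtain apparent Ki.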

Experiment [6] relates to Mycobacterium tuberculosis. The experiment is described as follows: Antimicrobial activity against Mycobacterium tuberculosis MC2 assessed as concentration required for 100-fold reduction in bacterial CFU. In kind it is functional. The method in brief: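 Susceptibility followed by CFU counts on plates containing various inhibitor concentrations. MIC99 is taken as the concentration causing a 10^2 reduction in colony forming units.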

Experiment [7] has as its system Mycobacterium tuberculosis H37Rv. The experiment is described as follows: (§5) Inhibition of Mycobacterium tuberculosis H37Rv FACL28. The following applies: TDE = time-dependent effect. The method in brief:
as §4

Experiment [8] has the same test system. Put plainly: Stabilization of Mycobacterium tuberculosis H37Rv FACL19 assessed as protection against proteolysis. The method in brief: as §1
Experiment [9] relates to Mycobacterium tuberculosis. Put plainly: Antimicrobial activity against Mycobacterium tuberculosis H37Rv assessed as occurrence of irregular cell shape by transmission electron microscopy. In kind it is functional, organism-based.
Experiment [10] deals with Mycobacterium tuberculosis H37Rv. Put plainly: Binding affinity to Mycobacterium tuberculosis H37Rv FACL28 assessed as noncovalent protein-ligand interaction by mass spectroscopy. The method in brief: (§6)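 Purified enzyme–inhibitor (EI*) complex extracted with ethyl acetate. Released acyl-AMS detected by mass spectrometry to test for non-covalent versus covalent binding.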

The subject of experiment [11] is Mycobacterium tuberculosis. Put plainly: Antimicrobial activity against Mycobacterium tuberculosis H37Rv assessed decrease in PDIM biosynthesis by [14C]propionate incorporation assay. The experiment is classed as functional, organism-based. In short, it runs like this:
as §2

Experiment [12] deals with Mycobacterium tuberculosis. Put plainly: Antimicrobial activity against Mycobacterium tuberculosis H37Rv assessed decrease in mycolic acid biosynthesis by [14C]-acetate incorporation assay. In kind it is functional, organism-based. The method in brief: as §2
Experiment [13] concerns Mycobacterium tuberculosis H37Rv. Put plainly: Binding affinity to Mycobacterium tuberculosis H37Rv FAAL19 assessed as noncovalent protein-ligand interaction by mass spectroscopy. The method in brief: as §6
Experiment [14] has as its system Mycobacterium tuberculosis. The experiment is described as follows: Antimicrobial activity against Mycobacterium tuberculosis H37Rv assessed as degeneration of lipid layer in cell wall by transmission electron microscopy. The experiment is classed as functional, organism-based.
Experiment [15] has as its system Mycobacterium tuberculosis. Put plainly: Antimicrobial activity against Mycobacterium tuberculosis H37Rv assessed as degeneration of peptidoglycan layer in cell wall by transmission electron microscopy. The experiment is classed as functional, organism-based.
In experiment [16] the test system is Mycobacterium tuberculosis. The experiment is described as follows: Antimicrobial activity against Mycobacterium tuberculosis H37Rv assessed as reduction in appearance of dense granular cytoplasm by transmission electron microscopy. In kind it is functional, organism-based.
Experiment [17] concerns Mycobacterium tuberculosis H37Rv. Put plainly: Activity at Mycobacterium tuberculosis H37Rv FACL19 assessed as acy-CoA formation by radio-TLC assay.
Experiment [18] is described as follows: as §3. In short, it runs like this:
as §4

Experiment [19] relates to Mycobacterium tuberculosis H37Rv. Put plainly: Activity at Mycobacterium tuberculosis H37Rv FAAL28 assessed as conversion of lauroyl-AMP to lauryl-CoA by radio-TLC assay.
Experiment [20] is described as follows: as §5. The method in brief: as §4
The subject of experiment [21] is Rhodococcus sp. Put plainly: Activity at Rhodococcus sp. FAAL expressed in Escherichia coli assessed as palmitoyl-CoA formation at 1 mM by TLC method. In short, it runs like this:
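Recombinant Rhodococcus ro_4064 protein expressed in E. coli, assayed cell-free with palmitic acid as substrate, with or without 1 mM CoASH. Products separated by TLC and detected by autoradiography.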

The term MIC99 denotes the lowest concentration that inhibits either 99% of growth or 99% of the strains tested, depending on the study. Broadly, the Km is the substrate concentration at which the rate is half of its maximum. In the case of `CCCCCCCCCCCC(=O)NS(=O)(=O)OC[C@H]1O[C@@H](n2cnc3c(N)ncnc32)[C@H](O)[C@@H]1O`, the MIC99 in experiment [1] was determined as 100 µM (≈ 52.9 µg/mL); in [6], 215 µM (≈ 114 µg/mL). The Activity result in [2], in experiment [8] and in experiment [12] was “Dose-dependent effect” throughout. Further, the outcome in experiment [3] was inactive. The result in experiment [4], in experiment [9], in [11], in experiment [13], in [14] and in experiment [15] was Active. Further, the outcome in experiment [16] was Active. Moreover, the inhibition entry in experiment [5] and in experiment [7] was “tde” throughout. The Michaelis constant (Km) in [10] turned out to be 24 µM.

For orientation: IC50 means the concentration that inhibits the measured activity by half. The low end stands for inhibition by little substance, the high end for a need for much substance. For `CC(C)(COP(=O)(O)OP(=O)(O)OC[C@H]1O[C@@H](n2cnc3c(N)ncnc32)[C@H](O)[C@@H]1OP(=O)(O)O)[C@@H](O)C(=O)NCCC(=O)NCCS` [COENZYME_A], the result in experiment [17] was Active. Further, the IC50 in [18] was 1250 nM; in experiment [20], 1200 nM. In experiment [18] (read-out: Ki(app)), the Ki came to 4900 nM. For the same molecule, the result in [19] and in experiment [21] was inactive.
